Results taken from publication PMC9070660 (RSC Advances, 2019).

What was measured:
IOSE80 cells = assay: MTT cell viability assay, normal ovarian epithelial cells IOSE80; assay type: cell-based; details: Homo sapiens, IOSE80, 48 h, read-out: IC50 (cell viability) IOSE80
How it was run: (§1)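 Culture: SKOV3 in RPMI-1640 with 10% FBS and penicillin-streptomycin at 37 °C, 5% CO2; OVCAR3 and IOSE80 in DMEM. Cells seeded at 1 × 10^4 per well, grown 24 h, then exposed to a range of test compound concentrations for 48 h. MTT (2 mg mL−1 stock) added, […]; formazan dissolved in DMSO; A490 read. IC50 calculated; SI = IC50 IOSE80/IC50 cancer line; three separate experiments.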

SKOV3 cells = assay: MTT cell viability assay, SKOV3; assay type: cell-based, human
How it was run: as §1

OVCAR3 cells = assay: MTT cell viability assay, OVCAR3; assay type: cell-based, human
How it was run: as §1

- IC50 (SKOV3 cells; Homo sapiens, SK-OV-3, 48 h, read-out: IC50 (cell viability) SKOV3): 0.43 ± 0.03 µM
- IC50 (OVCAR3 cells; Homo sapiens, OVCAR-3, 48 h, read-out: IC50 (cell viability) OVCAR3): 0.38 ± 0.04 µM
Structure (SMILES): CC(=O)O[C@H]1C(=O)[C@@]2(C)[C@H]([C@H](OC(=O)c3ccccc3)[C@]3(O)C[C@H](OC(=O)[C@H](O)[C@@H](NC(=O)c4ccccc4)c4ccccc4)C(C)=C1C3(C)C)[C@]1(OC(C)=O)CO[C@@H]1C[C@@H]2O [Paclitaxel]
- IC50 (IOSE80 cells): 1.7 ± 0.1 µM
- SI (selectivity index) SKOV3 (SKOV3 cells; IC50 IOSE80 cell line/IC50 SKOV3): 4.0
- SI (selectivity index) OVCAR3 (OVCAR3 cells; IC50 IOSE80 cell line/IC50 OVCAR3): 4.5
